Consider 11 compounds from ChEMBL document CHEMBL3588764, “Fluoro-substituted phenylazocarboxamides: Dopaminergic behavior and N-arylating properties for irreversible binding” (Bioorg Med Chem, 2015).

The term Ki denotes a dissociation constant, usually derived from enzyme kinetics or from competition with a known ligand. Read a high Ki as weaker binding. Usually EC50 stands for the concentration needed to bring the measured effect to its halfway point.

Test [1] deals with T1, D(2) dopamine receptor (Homo sapiens, UniProt P14416). The test can be described thus: Displacement of [3H]spiperone from human dopamine D2 long receptor expressed in CHO cell membranes. In short, it runs like this: (§1)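 Membranes of CHO cells stably expressing each human receptor; [³H]spiperone final 0.1–0.2 nM (D2long), 0.2 nM (D2short), 0.2–0.4 nM (D3), 0.15–0.35 nM (D4.4), set by K_D. Protein per well 4–6, 1–4, 1–6 and 5–6 µg respectively. EC50 from competition curves by non-linear regression, converted to Ki with Cheng–Prusoff; Ki mean of 3–7 independent experiments in triplicate.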
T1 sequence (P14416 whole entry): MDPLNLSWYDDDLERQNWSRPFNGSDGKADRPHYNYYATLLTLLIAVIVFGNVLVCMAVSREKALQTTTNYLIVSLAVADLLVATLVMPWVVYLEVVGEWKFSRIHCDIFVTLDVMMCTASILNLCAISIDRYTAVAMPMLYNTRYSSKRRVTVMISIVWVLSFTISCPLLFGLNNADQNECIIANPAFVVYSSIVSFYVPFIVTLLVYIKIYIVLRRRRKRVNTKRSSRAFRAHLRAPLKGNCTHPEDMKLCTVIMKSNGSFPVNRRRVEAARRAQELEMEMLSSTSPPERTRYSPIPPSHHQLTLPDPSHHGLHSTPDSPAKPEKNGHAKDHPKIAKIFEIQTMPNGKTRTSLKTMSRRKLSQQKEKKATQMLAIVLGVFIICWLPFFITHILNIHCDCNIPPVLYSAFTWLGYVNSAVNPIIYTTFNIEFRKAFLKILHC

In test [2] the target is T2, D(3) dopamine receptor (Homo sapiens, UniProt P35462). Description: Activation of wild type human dopamine D3 receptor expressed in HEK293 cells co-expressing GaqG66Di5- incubated for 120 mins by scintillation counting based myo-[3H]inositol phosphate accumulation assay relative to quinpirole. The format is functional, cell-based. In short, it runs like this: (§2)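 HEK293T cells transiently co-transfected with human D3 (wild type or L89K mutant) plus GαqG66Di5; 24 h later seeded and labelled with myo-[³H]inositol. Next day, compounds in Tris/EDTA/MgCl2/DTT buffer pH 7.4 with 10 mM LiCl for 120 min at 37 °C. Total IP isolated by anion exchange and counted by scintillation; expressed as fold over basal (unstimulated = 1).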
T2 sequence (P35462 whole entry): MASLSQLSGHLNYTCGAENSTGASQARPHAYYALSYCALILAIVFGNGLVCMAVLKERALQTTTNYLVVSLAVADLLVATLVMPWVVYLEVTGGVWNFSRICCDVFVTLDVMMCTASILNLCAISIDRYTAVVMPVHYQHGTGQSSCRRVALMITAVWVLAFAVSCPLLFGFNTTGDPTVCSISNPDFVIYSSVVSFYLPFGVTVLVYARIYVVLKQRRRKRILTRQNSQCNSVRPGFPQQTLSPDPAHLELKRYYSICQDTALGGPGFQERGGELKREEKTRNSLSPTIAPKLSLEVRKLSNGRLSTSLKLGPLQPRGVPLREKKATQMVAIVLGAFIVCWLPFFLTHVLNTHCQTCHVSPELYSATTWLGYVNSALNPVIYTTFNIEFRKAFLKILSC

In another test the target is T3, D(4) dopamine receptor (Homo sapiens, UniProt P21917).
T3 sequence (P21917 whole entry): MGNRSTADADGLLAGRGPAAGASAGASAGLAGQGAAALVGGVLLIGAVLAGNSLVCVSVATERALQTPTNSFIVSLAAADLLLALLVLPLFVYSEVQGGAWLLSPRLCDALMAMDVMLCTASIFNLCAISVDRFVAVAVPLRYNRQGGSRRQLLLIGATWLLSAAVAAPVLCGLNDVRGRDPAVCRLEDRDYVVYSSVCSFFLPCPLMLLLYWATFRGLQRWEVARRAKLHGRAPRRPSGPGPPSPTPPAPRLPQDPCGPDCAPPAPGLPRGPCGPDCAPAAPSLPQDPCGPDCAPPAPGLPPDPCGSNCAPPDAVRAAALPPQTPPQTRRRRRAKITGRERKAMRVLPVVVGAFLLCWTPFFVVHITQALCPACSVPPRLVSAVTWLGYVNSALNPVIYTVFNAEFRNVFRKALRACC
Description: Displacement of [3H]spiperone from human dopamine D4.4 receptor expressed in CHO cell membranes. In short, it runs like this: as §1

In test [3] the target is T2, D(3) dopamine receptor. Description: Displacement of [3H]spiperone from human dopamine D3 receptor expressed in CHO cell membranes. In short, it runs like this: as §1
(In general: Displacement assays read how much labelled ligand stays bound in the presence of the test substance.)

In test [4] the target is T2, D(3) dopamine receptor. The test can be described thus: Activation of wild type human dopamine D3 receptor expressed in HEK293 cells co-expressing GaqG66Di5- incubated for 120 mins by scintillation counting based myo-[3H]inositol phosphate accumulation assay. The format is functional, cell-based.
In test [5] the test system is D(3) dopamine receptor (Homo sapiens), P35462 [L89K]. The test can be described thus: Activation of human dopamine D3 receptor L89K mutant expressed in HEK293 cells co-expressing GaqG66Di5- incubated for 120 mins by scintillation counting based myo-[3H]inositol phosphate accumulation assay relative to control. Type of test: functional, cell-based. In short, it runs like this: as §2
Sequence of D(3) dopamine receptor (Homo sapiens), P35462 [L89K] (P35462 as listed by the source): as the sequence (P35462 whole entry) above, with G9S, L89K counted along it

The target of test [6] is D(3) dopamine receptor (Homo sapiens, UniProt P35462, L89K). The test can be described thus: Activation of human dopamine D3 receptor L89K mutant expressed in HEK293 cells co-expressing GaqG66Di5- incubated for 120 mins by scintillation counting based myo-[3H]inositol phosphate accumulation assay. The format is functional, cell-based.
Sequence of D(3) dopamine receptor (Homo sapiens, UniProt P35462, L89K) (P35462 as listed by the source L89K): as the sequence (P35462 whole entry) above, with G9S, L89K counted along it
Test [7] has as its target T1, D(2) dopamine receptor. Description: Displacement of [3H]spiperone from human dopamine D2 short receptor expressed in CHO cell membranes. Put shortly: as §1
The species entered for test [8] is Homo sapiens. Description: Selectivity index, ratio of Ki for human dopamine D2 short receptor to Ki for human dopamine D3 receptor. In short, it runs like this: (§3)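 Ratio of Ki at D2long or D2short to Ki at D3, with both Ki values from [³H]spiperone competition on CHO membranes stably expressing the human receptors.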
Test [9] is filed under the species Homo sapiens. Description: Selectivity index, ratio of Ki for human dopamine D2 long receptor to Ki for human dopamine D3 receptor. In short, it runs like this: as §3
For another test, the target named is D(1B) dopamine receptor (Homo sapiens, UniProt P21918). The test can be described thus: Displacement of [3H]SCH23390 from human dopamine D5 receptor expressed in HEK293 cell membranes. Put shortly:
(§4)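 Homogenates from HEK 293 cells transiently transfected (calcium phosphate) with the human receptor gene in pcDNA3.1. [³H]SCH23390 at 0.3–0.7 nM (D1) or 0.4–0.5 nM (D5); [³H]ketanserin at 0.3–0.5 nM (5-HT2A). Competition curves fitted by non-linear regression, EC50 converted to Ki via Cheng–Prusoff.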

A short description of test [10]: Displacement of [3H]prazosin from porcine cerebral cortex alpha1 adrenoceptor. Type of test: tissue-based, Sus scrofa.
Test [11] deals with 5-hydroxytryptamine receptor 2A (Homo sapiens, UniProt P28223). The test can be described thus: Displacement of [3H]ketanserin from human 5HT2A receptor expressed in HEK293 cell membranes. Put shortly: as §4
Sequence of 5-hydroxytryptamine receptor 2A (P28223 whole entry): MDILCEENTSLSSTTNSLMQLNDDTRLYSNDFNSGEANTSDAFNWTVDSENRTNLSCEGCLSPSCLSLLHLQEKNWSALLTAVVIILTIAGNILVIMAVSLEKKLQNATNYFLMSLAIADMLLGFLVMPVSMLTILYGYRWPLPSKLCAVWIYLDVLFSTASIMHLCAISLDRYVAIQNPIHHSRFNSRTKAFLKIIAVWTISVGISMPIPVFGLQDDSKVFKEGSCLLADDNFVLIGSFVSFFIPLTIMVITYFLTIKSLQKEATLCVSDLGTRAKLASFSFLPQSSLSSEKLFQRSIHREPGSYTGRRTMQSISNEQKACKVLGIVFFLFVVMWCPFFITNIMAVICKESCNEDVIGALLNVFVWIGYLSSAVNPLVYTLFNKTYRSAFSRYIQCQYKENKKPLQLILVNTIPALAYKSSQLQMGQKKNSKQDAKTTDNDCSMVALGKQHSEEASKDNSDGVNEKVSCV
Test [12] can be described thus: Displacement of [3H][…] from porcine cerebral cortex 5HT1A receptor. Type of test: tissue-based, Sus scrofa. In short, it runs like this:
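Porcine cerebral cortex homogenates as receptor source; [³H][…] at 0.2–0.33 nM for 5-HT1A. Protein measured by Lowry against bovine serum albumin. Competition curves fitted by non-linear regression, EC50 converted to Ki via Cheng–Prusoff.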

A further test concerns the target D(1A) dopamine receptor (Homo sapiens, UniProt P21728). The test can be described thus: Displacement of [3H]SCH23390 from human dopamine D1 receptor expressed in HEK293 cell membranes. Put shortly: as §4

Sequence of D(1B) dopamine receptor (P21918 whole entry): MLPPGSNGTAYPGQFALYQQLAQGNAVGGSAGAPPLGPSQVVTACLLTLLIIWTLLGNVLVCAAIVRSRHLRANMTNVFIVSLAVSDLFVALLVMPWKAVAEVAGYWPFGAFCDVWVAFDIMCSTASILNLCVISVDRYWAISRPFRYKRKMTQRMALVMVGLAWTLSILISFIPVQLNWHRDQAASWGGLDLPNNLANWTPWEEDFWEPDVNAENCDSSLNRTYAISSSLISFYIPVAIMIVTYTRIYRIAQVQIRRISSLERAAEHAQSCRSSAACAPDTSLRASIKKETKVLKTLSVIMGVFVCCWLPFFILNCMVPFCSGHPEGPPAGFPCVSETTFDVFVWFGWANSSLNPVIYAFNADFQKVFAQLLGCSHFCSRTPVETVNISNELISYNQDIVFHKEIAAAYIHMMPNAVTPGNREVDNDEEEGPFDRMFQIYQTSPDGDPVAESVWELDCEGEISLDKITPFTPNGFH
Sequence of D(1A) dopamine receptor (P21728 whole entry): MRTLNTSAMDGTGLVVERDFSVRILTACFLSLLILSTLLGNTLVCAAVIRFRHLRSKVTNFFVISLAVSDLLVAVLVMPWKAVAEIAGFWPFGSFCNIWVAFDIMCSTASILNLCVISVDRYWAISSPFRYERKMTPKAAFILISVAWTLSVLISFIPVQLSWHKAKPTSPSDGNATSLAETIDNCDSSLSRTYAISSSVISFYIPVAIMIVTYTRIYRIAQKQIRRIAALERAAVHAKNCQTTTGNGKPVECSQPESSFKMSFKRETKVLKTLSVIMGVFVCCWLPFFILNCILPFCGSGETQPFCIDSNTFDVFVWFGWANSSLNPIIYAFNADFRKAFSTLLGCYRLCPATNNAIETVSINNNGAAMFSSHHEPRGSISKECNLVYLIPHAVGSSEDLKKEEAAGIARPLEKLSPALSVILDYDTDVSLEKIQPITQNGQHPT

In the case of `CCCN(CCCCNC(=O)/N=N/c1ccc(F)c(F)c1)C1Cc2ccccc2C1`, the Ki worked out at 25 nM at D(2) dopamine receptor [1], 31 nM at D(4) dopamine receptor, 2 nM at D(3) dopamine receptor [3] and 13 nM at D(2) dopamine receptor [7]. The values for the Efficacy (at D(3) dopamine receptor [2]; in test [5]) were 94% and 77%, respectively. Moreover, the EC50 at D(3) dopamine receptor [4] stood at 6.1 nM; on D(3) dopamine receptor [6] it was 79 nM. For the same compound, the Ratio Ki in the test filed under Homo sapiens [8] amounted to 6.5; in the test filed under Homo sapiens [9], 13.
Regarding `COc1ccccc1N1CCN(CCCCNC(=O)/N=N/c2cc(F)c(F)c(F)c2)CC1`, the Ki came to 6.6 nM at D(2) dopamine receptor [1], 47 nM on D(4) dopamine receptor, 1.4 nM at D(3) dopamine receptor [3] and 9.5 nM at D(2) dopamine receptor [7]. The Ratio Ki in the test filed under Homo sapiens [8] is 6.8; in the test listed under Homo sapiens [9], 4.7.
Consider `CCCN(CCNC(=O)/C=C/c1ccc(F)cc1)C1Cc2ccccc2C1`, for which the inhibition constant Ki on D(2) dopamine receptor [1] stood at 43 nM; at D(4) dopamine receptor, 1.4 nM; at D(1B) dopamine receptor, 11000 nM; at D(3) dopamine receptor [3], 14 nM; in [10], 58 nM; on D(2) dopamine receptor [7], 13 nM. Also, the results for the Ki (in [11]; in test [12]; on D(1A) dopamine receptor) were 210 nM, 4.3 nM and 2200 nM, respectively. Besides, the values for the Ratio Ki in the test filed under Homo sapiens [8] and in the test filed under Homo sapiens [9] were 0.93 and 3.1, respectively.
Turning to `CCCN(CCNC(=O)/N=N/c1ccc(F)c(F)c1)C1Cc2ccccc2C1`, the Ki on D(2) dopamine receptor [1] turned out to be 3.9 nM; on D(4) dopamine receptor, 2 nM; on D(3) dopamine receptor [3] it was 2.8 nM; on D(2) dopamine receptor [7], 8.5 nM. The Ratio Ki in the test listed under Homo sapiens [8] came to 3; in the test filed under Homo sapiens [9], 1.4.
As to `CCCN(CCNC(=O)/N=N/c1cc(F)c(F)c(F)c1)C1Cc2ccccc2C1`, the Ki at D(2) dopamine receptor [1] was found to be 110 nM; on D(4) dopamine receptor it was 10 nM; at D(1B) dopamine receptor, 3800 nM; on D(3) dopamine receptor [3] it was 87 nM; in test [10], 900 nM; on D(2) dopamine receptor [7], 73 nM. Further, the Ki in [11] came out at 510 nM; in test [12], 3.3 nM; on D(1A) dopamine receptor it was 2600 nM. Besides, the Ratio Ki came out at 0.84 in the test listed under Homo sapiens [8] and 1.3 in the test listed under Homo sapiens [9].
For `COc1ccccc1N1CCN(CCCCNC(=O)/N=N/c2ccc(F)c(F)c2)CC1`, the Ki stood at 7.5 nM on D(2) dopamine receptor [1], 36 nM on D(4) dopamine receptor, 0.72 nM at D(3) dopamine receptor [3] and 12 nM on D(2) dopamine receptor [7]. For the same compound, the results for the Ratio Ki in the test filed under Homo sapiens [8] and in the test listed under Homo sapiens [9] were 16 and 10, respectively.
Take `CCCN(CCCCNC(=O)/N=N/c1ccc(F)cc1)C1Cc2ccccc2C1`: the Ki was found to be 23 nM on D(2) dopamine receptor [1]; 34 nM at D(4) dopamine receptor; 7000 nM at D(1B) dopamine receptor; 0.85 nM at D(3) dopamine receptor [3]; 170 nM in test [10]; 36 nM on D(2) dopamine receptor [7]. Besides, the figures for the Ki (in test [11]; in test [12]; at D(1A) dopamine receptor) were 550 nM, 5.8 nM and 3300 nM, respectively. The Efficacy is 84% on D(3) dopamine receptor [2] and 81% in test [5]. Besides, the results for the EC50 at D(3) dopamine receptor [4] and at D(3) dopamine receptor [6] were 2.6 nM and 68 nM, respectively. Moreover, the Ratio Ki in the test listed under Homo sapiens [8] worked out at 42; in the test filed under Homo sapiens [9], 27.
Consider `CCCN(CCCCNC(=O)/N=N/c1cc(F)c(F)c(F)c1)C1Cc2ccccc2C1`, for which the inhibition constant Ki at D(2) dopamine receptor [1] is 40 nM; on D(4) dopamine receptor, 40 nM; on D(3) dopamine receptor [3], 4.9 nM; on D(2) dopamine receptor [7] it was 12 nM. For the same compound, the values for the Efficacy (at D(3) dopamine receptor [2]; in [5]) were 90% and 101%, respectively. In addition, the 50% effective concentration (EC50) at D(3) dopamine receptor [4] is 11 nM; on D(3) dopamine receptor [6], 114 nM. For the same compound, the Ratio Ki in the test listed under Homo sapiens [8] is 2.4; in the test filed under Homo sapiens [9] it was 8.2.
As for `CCCN(CCNC(=O)/N=N/c1ccc(F)cc1)C1Cc2ccccc2C1`, the Ki at D(2) dopamine receptor [1] came out at 5 nM; at D(4) dopamine receptor, 0.99 nM; on D(3) dopamine receptor [3] it was 1.4 nM; on D(2) dopamine receptor [7] it was 4 nM. In addition, the Ratio Ki in the test filed under Homo sapiens [8] came out at 2.9; in the test filed under Homo sapiens [9], 3.6.
With `COc1ccccc1N1CCN(CCCCNC(=O)/N=N/c2ccc(F)cc2)CC1`, the Ki on D(3) dopamine receptor [3] is 3 nM; in [10] it was 5.2 nM; at D(2) dopamine receptor [7] it was 34 nM; in [12] it was 3.3 nM. In addition, the Ratio Ki in the test listed under Homo sapiens [8] came to 11; in the test filed under Homo sapiens [9], 13.
As for `CCCN(CCCCNC(=O)/C=C/c1ccc(F)cc1)C1Cc2ccccc2C1`, the Ki at D(2) dopamine receptor [1] was 19 nM; at D(4) dopamine receptor, 16 nM; on D(1B) dopamine receptor, 2900 nM; on D(3) dopamine receptor [3], 0.31 nM; in test [10] it was 120 nM; on D(2) dopamine receptor [7] it was 2.9 nM. In addition, the Ki came to 89 nM in test [11], 5 nM in test [12] and 1300 nM at D(1A) dopamine receptor. For the same compound, the Ratio Ki is 9.4 in the test filed under Homo sapiens [8] and 61 in the test filed under Homo sapiens [9].
